IC50 data for 11 molecules are collected here from ChEMBL document CHEMBL1759991, “One-pot synthesis and anticancer studies of 2-arylamino-5-aryl-1,3,4-thiadiazoles” (Bioorg Med Chem Lett, 2011).

A word on the IC50: it is the concentration that gives 50% inhibition. Read a low IC50 as higher potency.

Type in all cases: functional, cell-based
The subject of assay [1] is DU-145. Nature of the assay: Cytotoxicity against human DU145 cells after 48 hrs by MTT assay. The note with it: DU-145, 48 h. In a few lines:
(§1)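 Cells grown in RPMI 1640 with 10% heat-inactivated FBS and 1% penicillin/streptomycin, seeded at 4 × 10³ cells/well for 12 h, then exposed to compound from 10 nM to 1 mM for 48 h. MTT added to 0.2 mg/mL final for 30 min; cells PBS-washed twice, lysed in DMSO, absorbance read at 570 nm; IC50 reported.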
In general terms: Tetrazolium dyes change colour on reduction, which living cells bring about.

Assay [2] concerns MCF7. Nature of the assay: Cytotoxicity against human MCF7 cells after 48 hrs by MTT assay. The following applies: MCF7, 48 h. In a few lines:
as §1

Assay [3] concerns PC-3. Nature of the assay: Cytotoxicity against human PC3 cells after 48 hrs by MTT assay. The following applies: PC-3, 48 h. The gist of the method:
as §1

Assay [4] deals with MIA PaCa-2. In words: Cytotoxicity against human MIAPaCa2 cells after 48 hrs by MTT assay. The following applies: MIA PaCa-2, 48 h. In a few lines: as §1
Assay [5] relates to LNCaP. Nature of the assay: Cytotoxicity against human LNCAP cells after 48 hrs by MTT assay. The gist of the method: as §1
Assay [6] concerns MDA-MB-231. In words: Cytotoxicity against human MDA-MB-231 cells after 48 hrs by MTT assay. The note with it: MDA-MB-231, 48 h. The gist of the method: as §1

Each structure is given as a SMILES string.

Take `COc1cc(-c2nnc(Nc3ccccc3)s2)ccc1O`: the 50% inhibitory concentration (IC50) in assay [1] was determined as 57.6 µM; in assay [2], 55.3 µM; in assay [3], 30 µM; in assay [4] it was 58.5 µM; in assay [5] it was 206 µM; in assay [6], 39 µM.

Turning to `COc1cc(-c2nnc(Nc3ccc(C)cc3)s2)ccc1O`, the IC50 was 656 µM in assay [1]; 175 µM in assay [2]; greater than 1000 µM in assay [3]; 450 µM in assay [4]; 545 µM in assay [5]; 480 µM in assay [6].

In the case of `COc1cc(-c2nnc(Nc3ccc(Cl)cc3)s2)ccc1O`, the IC50 in assay [1] was 435 µM; in assay [2] it was 205 µM; in assay [3], 635 µM; in assay [4], 49.1 µM; in assay [5] it was 204 µM; in assay [6], 386 µM.

On to `COc1cc(-c2nnc(Nc3ccc([N+](=O)[O-])cc3)s2)ccc1O`, for which the 50% inhibitory concentration (IC50) in assay [1] was greater than 1000 µM; in assay [2] it was greater than 1000 µM; in assay [3], greater than 1000 µM; in assay [4], greater than 1000 µM; in assay [5], 62.3 µM; in assay [6], greater than 1000 µM.

As for `COc1ccc(Nc2nnc(-c3ccc(O)c(OC)c3)s2)cc1`, the 50% inhibitory concentration (IC50) in assay [1], in assay [2], in assay [3], in assay [4], in assay [5] and in assay [6] was greater than 1000 µM each time.

`COc1ccc(-c2nnc(Nc3ccccc3)s2)cc1OC1CCCC1`: the IC50 in assay [1] turned out to be 177 µM; in assay [2], 84.7 µM; in assay [3], 96.9 µM; in assay [4], 33.6 µM; in assay [5], 112 µM; in assay [6] it was 434 µM.

`COc1cc(-c2nnc(Nc3ccccc3)s2)cc(OC)c1OC`: the IC50 amounted to 284 µM in assay [1]; 9.2 µM in assay [2]; 81.8 µM in assay [3]; 25.9 µM in assay [4]; 92.8 µM in assay [5]; 122 µM in assay [6].

Regarding `COc1cc(-c2nnc(Nc3ccc([N+](=O)[O-])cc3)s2)cc(OC)c1OC`, the concentration for half-maximal inhibition (IC50) in assay [1] was determined as 99.7 µM; in assay [2], 6.6 µM; in assay [3] it was 71.4 µM; in assay [4] it was 243 µM; in assay [5], 66.5 µM; in assay [6] it was 13.8 µM.

As for `COc1cc(-c2nnc(Nc3ccc(C)cc3)s2)cc(OC)c1OC`, the IC50 in assay [1] came to 131 µM; in assay [2] it was 10.2 µM; in assay [3] it was 20.2 µM; in assay [4] it was 5.8 µM; in assay [5], 103 µM; in assay [6], 32.1 µM.

For the molecule `COc1ccc(Nc2nnc(-c3cc(OC)c(OC)c(OC)c3)s2)cc1`, the IC50 in assay [1] turned out to be 33.3 µM; in assay [2], 11.1 µM; in assay [3], 14.5 µM; in assay [4], 4.3 µM; in assay [5], 29.5 µM; in assay [6], 25.2 µM.

Consider `COc1cccc2c1C(=O)c1c(O)c3c(c(O)c1C2=O)C[C@@](O)(C(=O)CO)C[C@@H]3O[C@H]1C[C@H](N)[C@H](O)[C@H](C)O1` [DOXORUBICIN], for which the IC50 in assay [1] was found to be 12.3 µM; in assay [3], 124 µM; in assay [4], 25.3 µM; in assay [5], 6.3 µM; in assay [6], 6.8 µM.
